In the library only some 2% were active in any assay of this set; here they are far more common.
TDP2 inh: human TDP2 enzyme inhibitors, primary screen, biochemical, epi absorbance, recombinant enzyme. Tyrosyl-DNA phosphodiesterase 2 (Homo sapiens), O95551. T5PNP hydrolysis, p-nitrophenol absorbance 415 nm. inhibition, % at 12.8 µM. actives 0.34% (n = 370,000);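 active = inhibition above the mean of all tested compounds plus 3 SD, set per campaign, cut at about 25% in these data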;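 also: 0% = DMSO with enzyme and 100% = buffer with substrate but no TDP2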
Target sequence (O95551 whole entry, looked up): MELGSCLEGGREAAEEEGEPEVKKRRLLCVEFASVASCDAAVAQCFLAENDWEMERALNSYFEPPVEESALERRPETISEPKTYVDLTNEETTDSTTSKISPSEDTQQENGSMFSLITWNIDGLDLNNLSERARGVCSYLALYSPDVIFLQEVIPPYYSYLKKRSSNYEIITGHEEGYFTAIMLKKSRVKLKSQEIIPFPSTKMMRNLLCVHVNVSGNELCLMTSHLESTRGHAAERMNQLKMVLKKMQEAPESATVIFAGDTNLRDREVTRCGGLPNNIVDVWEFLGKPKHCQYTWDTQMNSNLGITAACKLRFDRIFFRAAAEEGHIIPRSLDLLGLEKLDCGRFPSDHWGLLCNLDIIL
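Assay system: Recombinant human TDP2 | Quantity: 120 nM TDP2 per well | Incubation: 2 h at 37 °C | Signal: Epi absorbance | Evaluation: Percent inhibition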
TCR-CD3 inh: inhibitors of human TCR-CD3 interaction, primary screen, biochemical, fluorescence, TAMRA-labeled TCR probe | inhibition, % at 9.4 µM | actives 0.37% (n = 360,000); in the data active = inhibition above about 19%;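 also: recombinant mutant TCR 2C K166C tagged with TAMRA read by polarization; 0% = receptor in buffer alone and 100% = receptor with positive control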
mABHD4 FP: ABHD4 inhibitors, primary screen, biochemical, fluorescence polarization, mouse; AID 720543, 2013; inhibition, % at 8.92 µM; actives 0.54% (n = 370,000); purified mABHD4, FP-Rh probe fluorescence polarization;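 active = inhibition exceeding the mean over every tested compound plus 3 SD, cut at about 30% in these data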;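 also: 0% = plate median of compound wells and 100% = S159A mutant with DMSO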
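Assay system: mABHD4 protein; medium: HEPES pH 7.0, NaCl, Pluronic buffer; dosing: 8.92 µM, single dose; schedule: 45 min + 60 min at 25 °C; signal: FP readout, ex 525 nm / em 598 nm; read-out: normalized percent inhibition of probe labeling; repeats: single replicate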
HTRA1 inhibitor: HTRA1 serine protease inhibitors, primary screen, biochemical, fluorescence polarization, HTS; Q92743; recombinant HTRA1, FP-rhodamine activity-based probe; inhibition, % at 5.96 µM; actives 0.5% (n = 340,000); in the data active = inhibition above about 36%;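 also: 0% = enzyme with DMSO and 100% = wells lacking enzyme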
SIAE primary: human SIAE inhibitors, primary screen, biochemical, fluorescence polarization, FP-Rh probe, 1536-well HTS. SIAE FP-Rh probe binding. inhibition, % at 9.66 µM. actives 0.69% (n = 370,000);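 active = inhibition above a cutoff: mean of compounds within the control limits plus 3 SD of those, cut at about 17% in these data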;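 also: 0% = plate median of compound wells and 100% = probe without SIAE protein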
PAD4 inh: human PAD4 inhibitors, primary screen, biochemical, fluorescence polarization, 1536-well format; recombinant PAD4, RCA probe fluorescence polarization; inhibition, % at 6.36 µM; actives 0.41% (n = 330,000); AID 485272, 2010;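 active = percent inhibition above a cutoff equal to the mean of all tested compounds plus 3 SD, cut at about 15% in these data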;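 also: 0% = PAD4 with RCA probe and DMSO and 100% = probe without PAD4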
SIAE inh conf: human SIAE inhibitors, retest, confirmation, biochemical, fluorescence polarization, FP-Rh probe, triplicate. inhibition, % at 9.66 µM. shares compounds with SIAE primary. actives 13% (n = 2,300). SIAE FP-Rh activity-based probe;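 active = mean inhibition of the replicates above the hit cutoff set in the primary screen, cut at about 17% in these data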;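 also: 0% = SIAE with DMSO and probe and 100% = probe without SIAE; inhibitors lower polarization as more probe stays unbound to SIAE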
* = called active by the depositor; . = not tested or not shown.

SMILES	TDP2 inh	TCR-CD3 inh	mABHD4 FP	HTRA1 inhibitor	SIAE primary	PAD4 inh	SIAE inh conf
CCN1CCN(S(=O)(=O)c2ccc(Cl)c(C(=O)NC3CCC(C)CC3)c2)CC1 (centres undefined)	0	6	-3	0	-7	-3	.
O=C(N/N=C/c1c(O)ccc2ccccc12)c1[nH]ncc1Br	-17	11	17	33	19*	-1	-5
O=C(Nc1nnc(-c2cccnc2)s1)c1cnc2ccccc2c1	4	.	-5	.	-9	.	.
Cc1cccc(N(CC(=O)N2CCCC2)S(=O)(=O)c2ccccc2)c1C	1	-12	1	1	22*	-2	0
Cc1csc(CN(C)C(=O)c2cn(Cc3cccc4ccccc34)nn2)n1	-2	0	-5	3	-4	-3	.
CN(C)C1=C(Cl)C(=O)N(c2ccc(Cl)c(Cl)c2)C1=O	-11	0	5	-62	19*	-5	1
O=C(Nc1ccccc1)/C(=C/c1cccnc1)NC(=O)c1ccco1	5	3	6	2	20*	-3	3
CCc1ccccc1N(CC(=O)N1CCCCC1)S(=O)(=O)c1ccccc1	11	5	-3	-10	7	0	.
COc1ccc(CC(=O)NNC(=O)COc2ccc(Cl)cc2C)cc1S(=O)(=O)N1CCOCC1	5	1	1	5	-1	1	.
Cc1cccc(C)c1NC(=O)c1cc(S(=O)(=O)N2CCOCC2)cn1C	-6	1	-5	0	19*	7	-1
COCCN(Cc1ccc(C)cc1)C(=O)[C@H]1O[C@@H](n2ccc(N)nc2=O)[C@H](O)[C@@H]1O	0	-1	4	.	-4	.	.
CC(C)CCCC(C)CCOC(=O)CN1CCCC1 (centres undefined)	8	5	1	3	18*	6	-1
CNc1nc(Cl)c(SC)c(NCc2ccc(F)cc2)n1	16	2	-4	-11	6	1	.
Cc1cn([C@H]2C[C@H](O)[C@@H](CNCc3cc(Cl)ccc3OCc3ccc(Cl)cc3)O2)c(=O)[nH]c1=O	-6	5	4	-6	7	.	.
Cc1ccc(S(=O)(=O)N(C)C)cc1NC(=O)c1sccc1Cl	12	0	-2	-1	17*	2	-2
CC(C)N(C(=O)Cn1c(=O)oc2ccccc21)c1ccccc1	3	12	-3	2	22*	5	-2
Cc1ccc2cccc(N)c2n1	3	10	5	12	32*	0	5
O=C(COc1cccc(Cl)c1)N/N=C\c1cc2ccccc2nc1Cl	0	-4	0	4	1	-1	.
CCOC(=O)c1sc(NC(=O)Nc2cccc(Cl)c2)cc1C	-2	1	-4	-7	18*	-1	-6
COCCNC(=O)c1ccccc1NC(=O)CCSc1ccccc1	-4	-3	-2	-4	-3	-1	.
CC(C)(C)n1cnc2cc(NCc3cccs3)ccc21	-3	3	1	-3	5	-2	.
CC(NC(=O)COC(=O)c1ccc([N+](=O)[O-])o1)c1ccccc1 (centres undefined)	8	4	4	21	3	-13	.
CC(=O)c1ccc(NC(=S)Nc2cccc3ccccc23)cc1	20	-6	14	8	32*	3	1
CC1=NOC2(C1)N(C)c1ccccc1C2(C)C (centres undefined)	12	2	-3	6	1	3	.
O=C(O)Cn1nnc(-c2ccccc2)c1COc1ccccc1	10	3	1	.	3	.	.
SMILES	TDP2 inh	TCR-CD3 inh	mABHD4 FP	HTRA1 inhibitor	SIAE primary	PAD4 inh	SIAE inh conf
Cn1c(=O)n(Cc2ccccc2)c(=O)c2c1nc1n2CCN1Cc1ccco1	7	3	-1	-1	19*	-8	4
COc1ccc(Oc2ccc(C(F)(F)F)cc2N)cc1	-13	1	-8	0	-4	0	.
O=Nc1c(O)[nH]c2ccc(Cl)c(Cl)c12	-4	4	8	24	63*	.	42*
COc1cc2c(c(OC)c1OC)C(=O)CO2	0	0	-1	-5	-5	.	.
c1ccc(-c2ccc3c(c2)NCCN3)cc1	4	-7	13	16	17*	2	3
COc1ccccc1C(=O)N1CCCC(c2nc(-c3cccs3)no2)C1 (centres undefined)	-3	.	6	.	1	.	.
COC(=O)C(Cc1c[nH]c2ccccc12)NC(=O)CNC(C)=O (centres undefined)	5	-2	-3	2	0	1	.
O=C(O)c1ccccc1NN=Cc1ccccc1	8	-8	6	3	18*	.	2
Nc1ncnc2c1ncn2[C@@H]1O[C@H](C(=O)NCc2ccc3c(c2)OCO3)[C@@H](O)[C@H]1O	-4	4	9	.	71*	.	76*
C[C@@H]1CCCCO[C@H](CN(C)Cc2ccc(C(F)(F)F)cc2)[C@@H](C)CN([C@H](C)CO)C(=O)c2cc(NS(=O)(=O)c3cn(C)cn3)ccc2O1	-4	4	6	0	-5	.	.
Nc1ccc2nc(-c3ccc(-c4nc5ccc(N)cc5[nH]4)cc3)[nH]c2c1	16	-13	-19	.	17*	-3	26*
COc1ccc(F)cc1-c1cc(NC=O)c2ncc(-c3cc(OC)c(OC)c(OC)c3)n2c1	0	-2	6	.	4	.	.
CCCNS(=O)(=O)c1ccc(CCC(=O)NCc2ccco2)cc1	3	4	10	7	-9	0	.
O=C(NCC(c1ccco1)N1CCc2ccccc21)c1ccccc1 (centres undefined)	7	-4	2	4	23*	1	3
CCOc1ccc(CCNS(=O)(=O)c2cccc3nsnc23)cc1OCC	5	7	6	6	17*	-9	-1
Cc1cc(C)n2c(Nc3ccc4c(c3)OCCO4)c(-c3ccc(C)o3)nc2n1	-2	9	17	3	17*	-1	4
CCOC(=O)c1c(-c2ccccc2)csc1NC(=O)/C(C#N)=C/c1ccc(O)c(OC)c1	11	-9	-9	-38	19*	-10	14
O=C(NN=C1C2CC3CC(C2)CC1C3)c1ccncc1	0	7	-5	0	2	-2	.
CCOC(=O)N1CCC(NC(=O)C2CCN(C(=O)N3CC(C)Oc4ccc(C)cc43)CC2)CC1 (centres undefined)	-3	4	-5	1	-8	-3	.

Bioassay records (PubChem BioAssay)
